Compound activity (PubChem BioAssay)
b-catenin transl: modulators of beta-catenin nuclear translocation; nuclear translocation activity, % at 5 µM; actives 0.3% (n = 190,000); HeLa beta-catenin nuclear translocation, immunofluorescence imaging;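 active = nuclear translocation activity above 50% at 5 µM, with a well cell count of 50 or more; inconclusive = wells under 50 cells across six images, flagged as toxic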;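 note: per-cell ratio of nuclear to cytoplasmic median beta-catenin stain intensity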
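Assay system: human HeLa cells, native beta-catenin; doses: 5 µM primary, 0.02–20 µM confirmation; incubation: compound treatment 24 h, 37°C, 5% CO2; technique: fluorescence imaging of beta-catenin antibody stain plus DAPI; measure: % activation, nuclear-to-cytoplasmic median beta-catenin signal ratio per cell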
Dynein cargo inh: blocks dynein driven cargo transport along microtubules; 3617.4 mouse cells, GR-EGFP nuclear translocation imaging; test concentration mostly 20 µM; stimulated with dexamethasone, 1 µM; stronger effect = lower value; z-score, hits read low; actives 0.47% (n = 220,000); AID 1381;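 active = plate z-score of nuclear minus cytoplasmic receptor signal below a set negative limit, without overly bright fluorescence or cell loss, cut at about -3.5 in these data, passing the limit was not always enough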;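 note: z-score of nuclear minus cytoplasmic ring GR-EGFP intensity difference per well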
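Buffer or medium: tet-free medium with charcoal-stripped serum / Also added: dexamethasone agonist, 1.0 µM final, for 30 min / Timing: induction 48 h, compound 1 h, agonist 30 min / Measured by: high-content fluorescence imaging after fixation / Read-out: nuclear-to-cytoplasmic GR-EGFP distribution per well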
Lmaj promast: inhibitors of Leishmania major promastigote growth; Leishmania major promastigotes, resazurin fluorescence viability; inhibition, % at 10 µM; actives 9% (n = 200,000); in the data active = inhibition above about 50%;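 note: promastigotes grown with compound for 44 hours at 28 °C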
Autophagy HCS: autophagy modulation, high-content screen | MEF GFP-LC3 puncta imaging; test concentration mostly 10 µM | calls only at 10 µM (by protocol) | actives 0.98% (n = 190,000);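 active = percentage of spot-positive cells more than 3 SD above its plate mean, without a fluorescence outlier flag or 80% toxicity; inconclusive = no clear call, values can overlap the other calls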
CHOP inh: CHOP inhibition in unfolded protein response | CHO-K1 CHOP-promoter luciferase, tunicamycin-induced, 15-18 h | inhibition, % at 10 µM | actives 3.8% (n = 220,000) | AID 2732;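 active = compounds that reduced the stress-induced luciferase reporter signal by more than about 70% of percent inhibition, limit read from the data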
MT stabilizer: microtubule stabilizers in HeLa cells | % tubulin-high responders, % at 10 µM | HeLa tubulin immunostaining HCS, 24 h; share of cells brighter than vehicle mean+2SD | actives 0.83% (n = 200,000) | AID 2205;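 active = plate Z-score above 3 for both tubulin-high and condensed-nucleus cell shares, with cell loss under 80%, at 10 µM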;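 note: anti alpha tubulin signal scored within the nucleus-defined area of each cell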
Lmaj promast 1uM: blocks Leishmania major promastigote growth at 1 uM, repeat screen. shares compounds with Lmaj promast. L. major promastigote growth, resazurin fluorescence, 48 h. inhibition, % at 1 µM. actives 13% (n = 1,100);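 active = inhibition above about 50% in both repeat tests, limit read from the data; inconclusive = one repeat under the set limit, the other over it; inactive = both repeats under the set limit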
A number is an active result; – = inactive; ? = inconclusive; · = no result given; + = active, no number. Hits are enriched below; roughly 12% of the tested compounds scored in any of these assays.

SMILES	b-catenin transl	Dynein cargo inh	Lmaj promast	Autophagy HCS	CHOP inh	MT stabilizer	Lmaj promast 1uM
O=C1CN(c2ccc(Cl)cc2)C2(CCCCC2)S1	·	–	66	–	–	–	–
C(=C\c1nnc2c3ccccc3ncn12)/c1ccccc1	·	–	55	–	–	–	–
CC1(CCc2ccccc2)NC(=S)N(c2ccccc2)N1 (stereo unspecified)	·	–	70	–	–	–	–
CC(C)CN(C(=O)COC(=O)c1c(Cl)ccc(Cl)c1Cl)C1CCS(=O)(=O)C1 (stereo unspecified)	–	–	–	–	–	–	·
Cc1ccc(CNC(=O)c2cccc(OCc3c(C)noc3C)c2)cc1	–	–	80	–	–	–	–
CC(=O)c1cccc(S(=O)(=O)N2CCN(c3nc4cc(C)cc(C)c4cc3C#N)CC2)c1	–	–	50	–	–	–	–
NC(=O)CC(NC(=O)Cc1ccc(Br)cc1)c1ccc(NC2CCCCCC2)c([N+](=O)[O-])c1 (stereo unspecified)	–	–	·	·	–	·	·
CCN1CCCC(OC(=O)c2cc(-c3ccccc3Cl)nc3ccccc23)C1 (stereo unspecified)	–	–	77.7	–	–	–	–
CCOP(=O)(c1ccccc1)c1nc(-c2ccccc2C)oc1N1CCCCC1 (stereo unspecified)	–	–	50	–	91	–	–
CCOC(=O)C1=C(C)NC(C)=C(C(=O)OCC)C1C(=O)OCC(N)=O	–	–	–	–	–	–	·
COc1ccc(Cn2cnc([N+](=O)[O-])c2)cc1[N+](=O)[O-]	–	–	·	·	–	·	·
O=C(NCCCCCCNC(=O)c1cccs1)c1cccs1	–	–	–	–	–	–	·
CCc1c(C)sc(NC(=O)c2ccco2)c1C(=O)N1CCCCC1	–	–	52.7	–	–	–	–
CCOC(=O)C(=CNc1cc(C)ccc1-n1cccc1)C(=O)OCC	–	–	·	·	–	·	·
CCC1CCCCN1CC(O)Cn1c2ccccc2n2c(=O)cc(C)c(C#N)c12 (stereo unspecified)	–	–	81.5	–	–	–	–
CC1(C)CC2(CC(c3ccccc3F)c3cc(Cl)c(O)cc3O2)NC(=S)N1 (stereo unspecified)	–	–	83.2	–	–	–	–
CC(C)CN1CCN(C2CCN(C(C)C)CC2)C(CCO)C1 (stereo unspecified)	–	–	–	–	–	–	·
COc1ccc(/C=C(\NC(=O)c2ccccc2)C(=O)NC2CCS(=O)(=O)C2)cc1 (stereo unspecified)	–	–	·	·	–	·	·
O=C(CN1CCc2ccccc2C1)N1CCN(S(=O)(=O)c2ccccc2)CC1	–	–	90.3	–	–	–	–
O=C(Cc1ccccc1)Nc1ccccc1N1CCCC1	–	–	–	–	–	–	·
FC(F)Oc1ccc(/C=N/c2c(-c3ccc(OC(F)F)cc3)nc3n2CCS3)cc1	–	–	72.3	–	–	–	–
CCOC(=O)c1[nH]c(C)c(C(=O)NCc2ccc(C)cc2)c1C	·	–	–	–	–	–	·
N#CC(c1cccc(Cl)c1)c1ccc2c(C(F)(F)F)cc(C(F)(F)F)nc2n1 (stereo unspecified)	–	–	100	+	102	–	60
CCn1c(CNC(=O)c2ccco2)nnc1SCC(=O)Nc1cc(C(F)(F)F)ccc1Cl	–	–	–	–	–	–	·
Cn1c2ccccc2n2c(=O)c(Cl)c(-c3ccccc3)c(C#N)c12	–	–	61.6	+	72.9	–	–
SMILES	b-catenin transl	Dynein cargo inh	Lmaj promast	Autophagy HCS	CHOP inh	MT stabilizer	Lmaj promast 1uM
NC(=O)CN(c1ccc([N+](=O)[O-])cc1)S(=O)(=O)c1ccccc1	–	–	–	–	–	–	·
COc1cc(/C=N/NC(=O)C(=O)/C=C2\NC3(CCCC3)Cc3ccccc32)ccc1O	–	–	–	–	–	–	·
CCc1ccccc1NC(=O)CCc1nc(-c2cccs2)no1	–	–	–	–	–	–	·
COc1ccc(N2CCN(C(=O)CCCSc3nc4ccccc4[nH]3)CC2)cc1	–	–	–	–	–	–	·
COc1cc(CNCCN(C)C)c(Br)cc1OC1CCCC1	–	–	–	–	–	–	·
CCOc1ccc(C(=O)Nc2c3c(nn2-c2cccc(Cl)c2)CS(=O)C3)cc1 (stereo unspecified)	–	–	99.9	–	–	–	–
Cn1c(Cc2nc(-c3cnccn3)no2)nnc1SCC(=O)Nc1ccccc1	–	–	·	·	–	·	·
CN(C)Cc1cn(CCC(=O)O)c2ccccc12	·	–	–	–	·	–	·
CCN(CC)CCn1c2ccccc2c2cnc(N)c(C#N)c21	–	–	100	+	–	–	–
O=C(Nc1ccc(Cl)cn1)c1ccc([N+](=O)[O-])o1	–	–	100	–	–	8.3	80
CCCn1c(-c2ccc(OC)cc2)nc2ccccc21	–	–	96	–	–	–	–
Cn1cccc1C1Nc2ccccc2NC2=C1C(=O)CC(C)(C)C2 (stereo unspecified)	–	–	91	–	–	–	–
Cc1cc(C)n(-c2nc3ccccc3c(=O)n2OCC(=O)OCc2ccccc2)n1	–	–	92	+	·	–	–
CCN(CC)c1ccc(NC(=O)c2ccc(Br)o2)c(C)c1	·	–	57	–	–	–	–
CCOC(=O)Cn1nc(-c2ccc(F)cc2)oc1=O	·	–	–	–	–	–	·
COCCCn1[nH]c2c3c(ccc2c1=O)C(=O)c1ccccc1C3=O	–	–	94	–	–	–	–
COc1cccc(C(C(=O)NC(C)(C)C)N(Cc2ccco2)C(=O)CCC(=O)Nc2cc(C)on2)c1OC (stereo unspecified)	–	–	–	–	–	–	·
CCCCN(CCCC)CCCNC(=O)c1ccc2nc(-c3ccccc3NC(C)=O)c(=O)[nH]c2c1	–	–	–	–	–	–	·
O=c1sc(Nc2ccccc2)nc2ccsc12	–	–	100.0	–	–	–	–
CC1(C2CC2)NC(=O)N(CC(=O)Nc2ccccc2-c2ccccc2)C1=O (stereo unspecified)	–	–	–	–	–	–	·
Cc1cccc(C)c1-n1nnnc1S(=O)(=O)Cc1ccccc1Cl	–	–	76.7	–	–	–	–
CCCCCn1c2nc3ccccc3nc2c2c(=O)n(CC3CCCO3)c(C)nc21 (stereo unspecified)	–	·	·	·	·	·	·
CC1Cc2ccccc2N1C(=O)CSc1nnc(Cc2ccccc2)n1CCc1ccccc1 (stereo unspecified)	–	–	51	–	–	–	–
